Source: PubChem BioAssay (The Scripps Research Institute Molecular Screening Center)
Only some compounds are listed: those with a hit (about 2.8% of all), similar ones and a draw of the others.
pPAFAH FP inh = pPAFAH (human) enzyme inhibition. AID 463082. hit rate 1.5% among 330,000. Q13093. inhibition, % at 3.39 µM. recombinant pPAFAH, FP-rhodamine probe fluorescence polarization;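 active = inhibition above the mean inhibition across the screen plus 3 SD, cut at about 25% in these data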;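 note: inhibitors block binding of the rhodamine activity-based probe so polarization drops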
Target sequence (Q13093 whole entry, looked up): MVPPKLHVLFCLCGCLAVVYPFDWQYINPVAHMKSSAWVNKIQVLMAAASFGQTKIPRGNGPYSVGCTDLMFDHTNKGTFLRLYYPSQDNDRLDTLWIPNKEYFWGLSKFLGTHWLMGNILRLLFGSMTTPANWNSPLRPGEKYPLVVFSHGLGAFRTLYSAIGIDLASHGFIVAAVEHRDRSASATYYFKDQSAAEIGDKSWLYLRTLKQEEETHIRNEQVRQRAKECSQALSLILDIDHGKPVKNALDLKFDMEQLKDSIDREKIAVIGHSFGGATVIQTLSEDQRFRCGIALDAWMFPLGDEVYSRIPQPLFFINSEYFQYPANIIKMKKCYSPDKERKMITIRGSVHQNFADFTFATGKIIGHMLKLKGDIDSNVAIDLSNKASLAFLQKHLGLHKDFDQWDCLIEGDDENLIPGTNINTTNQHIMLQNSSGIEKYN
ASAP1 GAP inh = inhibitors of human ASAP1 ArfGAP activity; Q9ULH1; hit rate 0.19% among 360,000; ASAP1-stimulated ARF1 GTP hydrolysis, GDP FP detection; inhibition, % at 16.5 µM; in the data active = inhibition above about 25%
ARFGAP1 inh = inhibits rat ARF GTPase activating protein 1 | hit rate 0.26% among 360,000 | Arfgap1-stimulated ARF1 GTP hydrolysis, GDP FP detection | Q62848 | inhibition, % at 16.5 µM;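 active = inhibition above a per-plate limit, mean inhibition of low control wells plus 3 SD, cut at about 25% in these data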
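material = rat Arfgap1 catalytic domain, aa 1-136 | also added = human ARF1(Δ1-17)-GTP substrate | compound dosing = one concentration, 16.5 µM, DMSO 1.26% | times = GTP hydrolysis reaction 2 h at 25 °C | measured by = FP, GDP Alexa 633 tracer displaced from anti-GDP antibody, 620/688 nm | evaluation = percent inhibition of Arfgap1-stimulated GTP hydrolysis | replication = single well per compound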
PAFAH1B3 FP inh = inhibitors of human PAFAH1B3. recombinant PAFAH1B3, FP-rhodamine probe, fluorescence polarization. hit rate 0.28% among 340,000. inhibition, % at 3.39 µM. Q15102. AID 492972;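 active = inhibition above the screen-wide average of all tested compounds plus 3 SD, cut at about 25% in these data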
Target sequence (Q15102 whole entry, looked up): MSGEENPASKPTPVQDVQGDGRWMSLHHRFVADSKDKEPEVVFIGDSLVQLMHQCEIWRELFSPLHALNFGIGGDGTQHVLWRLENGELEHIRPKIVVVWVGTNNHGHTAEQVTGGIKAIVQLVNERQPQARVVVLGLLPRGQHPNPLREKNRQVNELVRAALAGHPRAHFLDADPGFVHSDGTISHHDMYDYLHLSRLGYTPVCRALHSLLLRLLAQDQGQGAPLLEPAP
PAFAH2 FP inh = PAFAH2 (human) inhibition | inhibition, % at 3.39 µM | AID 492956 | recombinant PAFAH2, FP-rhodamine activity probe, fluorescence polarization | hit rate 0.99% among 340,000 | Q99487;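 active = inhibition above the mean over all tested compounds plus 3 SD, cut at about 30% in these data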;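 note: inhibitors block probe labeling of enzyme so polarization drops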
PAFAH1B2 FP inh = inhibitors of human PAFAH1B2; P68402; recombinant PAFAH1B2, FP-rhodamine activity probe, fluorescence polarization; inhibition, % at 3.39 µM; hit rate 1.2% among 340,000; AID 492953;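 active = inhibition above the mean of all tested compounds plus 3 SD, cut at about 24% in these data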
A number is an active result; n = inactive; x = not tested or not shown; + = active, no number.

SMILES | pPAFAH FP inh | ASAP1 GAP inh | ARFGAP1 inh | PAFAH1B3 FP inh | PAFAH2 FP inh | PAFAH1B2 FP inh
CCOC(=O)CSc1nc(N)c(C#N)c(-c2ccc(OC)cc2)c1C#N | n | n | n | n | n | n
COc1ccc(N2CCN(Cc3nc4ccsc4c(=O)[nH]3)CC2)cc1 | n | n | n | n | n | n
COC(=O)CCC(=O)OC1(C)C(=O)C=C2C=C3CCCN3C=C2C1=O (stereo unspecified) | n | n | n | n | n | n
COc1ccc2oc(=O)c(-c3csc(Nc4ccc(O)cc4)n3)cc2c1 | 29 | n | n | n | n | n
O=C(CCc1ccccc1)NCCc1ccc(F)cc1 | n | n | n | n | n | n
CCOc1ccc(CCNC(=O)COC(=O)COc2ccc(Cl)cc2)cc1OCC | 26 | n | n | n | n | n
O=C(CN1C(=O)NC(c2ccccc2)(c2ccccc2)C1=O)Nc1ccc2[nH]c(=O)[nH]c2c1 | 25 | n | n | n | n | n
CC(C)(C)SCCNS(=O)(=O)c1ccc(C#N)cc1 | n | n | n | n | n | n
Cc1cc(C)cc(NS(=O)(=O)c2ccc(NC(=O)C3CCCCC3C(=O)O)cc2)c1 (stereo unspecified) | 28.0 | n | n | n | n | n
O=C(COC(=O)c1cc(Cl)ccc1[N+](=O)[O-])Nc1cccc2ccccc12 | n | n | n | n | n | n
CCC(C(=O)OCC(=O)Nc1c(C)nn(-c2ccccc2)c1C)c1ccccc1 (stereo unspecified) | n | n | n | n | n | n
Cc1ccc(S(=O)(=O)Oc2ccc(/C=C3/C(=N)N4C(=NC3=O)SN=C4S(C)(=O)=O)cc2)cc1 | n | n | n | n | n | 50
CCOc1ccccc1-c1ccc2nccn2c1 | x | n | n | x | x | x
O=C(CCc1nc2ccccc2c(=O)[nH]1)NCCN1C(=O)S/C(=C\c2ccc(Cl)cc2Cl)C1=O | n | n | n | n | n | n
CCc1cc(/C(Cc2ccc3ccccc3n2)=N\O)c(O)cc1O | n | n | n | 41 | n | n
O=C(N/N=C/c1ccc([N+](=O)[O-])o1)c1sc2ccccc2c1Cl | 31 | n | n | n | n | n
CC(C)(C)OC(=O)NCCCCC1=CC2=CC(=O)C(C)(OC(=O)c3cnc4ccccc4n3)C(=O)C2=CO1 (stereo unspecified) | 42 | x | x | x | x | x
CSc1nc2nccc(-c3ccc(Oc4ccccc4)cc3)n2n1 | 29.6 | n | n | n | n | n
COc1cccc(NC(=O)COC(=O)CCC2CCCC2)c1 | 28 | n | n | n | n | n
CCCCCCCCNS(=O)(=O)CCNCc1ccccc1OC | x | n | n | n | n | n
O=C(Nc1ccc2ccccc2c1)C(c1ccccc1)n1c(=O)c(-c2cc3ccccc3[nH]2)nc2ccccc21 (stereo unspecified) | x | n | n | x | x | x
CN(C(=O)CSc1nc(-c2ccc(C(C)(C)C)cc2)c(C#N)c(=O)[nH]1)C1CCCCC1 | n | n | n | n | n | 31
Nc1ccc(C(=O)O)cc1 | n | n | n | n | n | n
O=C(COC(=O)CCC1CCCC1)Nc1ccccc1Br | 34 | n | n | n | n | n
COCOCCn1cc(CN2CCS(=O)(=O)N(Cc3ccc(-c4ccc(OC)c(OC)c4)cc3)C(CC(C)C)C2=O)nn1 (stereo unspecified) | x | n | n | x | x | x
SMILES | pPAFAH FP inh | ASAP1 GAP inh | ARFGAP1 inh | PAFAH1B3 FP inh | PAFAH2 FP inh | PAFAH1B2 FP inh
Cc1cccc(-c2ccc3c(c2)C2CC3CCN2Cc2ccc3c(c2)OCO3)c1 (stereo unspecified) | x | n | n | n | n | n
COc1ccc(-c2sc3ccc(N4CCOCC4)cc3c2C#Cc2ccsc2)cc1 | 28 | n | n | n | n | n
C=C1CCC[C@]2(C)C[C@H]3OC(=O)C(CNC(C)(CO)CO)[C@H]3CC12 (stereo partly specified) | n | n | n | n | 33 | 28
O=C(O)c1[nH]c2ccc(Cl)cc2c1CCN1C(=O)c2ccccc2C1=O | n | n | n | n | n | 84
CCN(CC)S(=O)(=O)c1ccc(N2CCCC2)c(NC(=O)C2=NN(c3ccccc3)C(=O)CC2)c1 | n | n | n | n | n | n
CS(=O)(=O)c1nc(-c2ccccc2)cc(C(F)(F)F)n1 | 25 | n | n | n | n | n
O=C1NC(c2cccc(Br)c2)=N/C1=C\c1ccco1 | 31 | n | n | n | n | n
S=C(NCCc1ccc(Cl)cc1)NC1CCCC1 | n | n | n | n | n | 27
CCOc1ncccc1C(=O)OCC(=O)NC1CCCCC1 | 31 | n | n | n | 79 | n
O=C1CCCc2ccccc2N1Cc1ccccc1Cl | n | n | 25 | n | n | n
Cc1cc(NCCCCCCCNc2cc(C)nc3cc([N+](=O)[O-])ccc23)c2ccc([N+](=O)[O-])cc2n1 | x | 108 | + | n | n | n
COC(=O)CCCC1=CC2=CC(=O)C(C)(OC(=O)c3cnc4ccccc4n3)C(=O)C2=CO1 (stereo unspecified) | 32 | x | x | x | x | x
CC(Sc1nn(-c2ccc(F)cc2)c(=S)s1)C(=O)c1c(N)n(C)c(=O)n(C)c1=O (stereo unspecified) | 29.8 | n | n | n | n | n
CCOC(=O)[C@]12CCCC=C1N(Cc1ccccc1)C(=O)[C@H](CC(=O)NCCCCc1ccccc1)C2 | x | n | n | x | x | x
N#C/C(=C\c1ccc(O)c(O)c1)C(=O)NCCCc1ccccc1 | 27.2 | n | n | n | n | 38.3
CN(C)C(=O)c1ccc2c(c1[N+](=O)[O-])C(=O)c1ccccc1C2=O | n | n | n | n | n | n
COC/C=C/C1=CC2=CC(=O)C(C)(O)C(=O)C2=CO1 (stereo unspecified) | 48 | x | x | x | x | x
N/C(=N\OC(=O)CCCOc1ccccc1)c1ccncc1 | n | n | n | n | n | n
COc1cccc(C2=NN(C(=O)C3CC3)C(O)(C(F)(F)F)C2)c1 (stereo unspecified) | x | n | n | x | x | x
Cc1cc(/C=N/n2c(COc3ccccc3)nc3ccccc3c2=O)c(O)c([N+](=O)[O-])c1 | 30.6 | n | n | n | n | n
CN1CCN(c2nc3cc(N4CCOCC4)ccc3s2)CC1 | x | n | n | x | x | x
Cc1cccc(NC(=O)CN2C(=O)N/C(=C/c3ccc(C)o3)C2=O)c1 | n | n | n | n | n | n
COc1ccc(Br)c(Cn2c(C)c(C(=O)NCc3ccccc3C(F)(F)F)sc2=O)c1 | x | n | n | x | x | x
Cc1ccccc1C(=O)N1CCC(n2nccc2NC(=O)C2CC2)CC1 | n | x | x | n | n | n
CC1(C(=O)NNC(=O)c2cccc([N+](=O)[O-])c2)CC1Br (stereo unspecified) | x | n | n | x | x | x
CC(=O)Nc1cc(C(=O)OCC(=O)c2ccc(C)cc2)ccc1C | n | n | n | n | n | n
COc1cccc(-c2noc(CCC(=O)NC3CCCC3)n2)c1 | x | n | n | n | n | n
COc1ccccc1NC(=O)COC(=O)CCC1CCCC1 | 29 | n | n | n | n | n
